What was measured:
Cannabinoid receptor 1 [1] = target: T1, Cannabinoid receptor 1 (Homo sapiens, UniProt P21554); test: Agonist activity at human CB1 receptor expressed in Sf9 cells by [35S]-GTPgammaS binding assay; format: functional
Cannabinoid receptor 2 [2] = target: T2, Cannabinoid receptor 2 (Homo sapiens, UniProt P34972); test: Agonist activity at human CB2 receptor expressed in CHO cells by [35S]-GTPgammaS binding assay; format: functional, cell-based
Cannabinoid receptor 2 [3] = target: T2, Cannabinoid receptor 2; test: Agonist activity at human CB2 receptor expressed in CHO cells by [35S]-GTPgammaS binding assay relative to control; format: functional, cell-based
[4] = Drug metabolism in human liver microsomes at 2 uM after 0.5 hr by LC/MS/MS analysis; format: ADME; details: read-out: Drug metabolism
[5] = Drug metabolism in rat liver microsomes at 2 uM after 0.5 hr by LC/MS/MS analysis; format: ADME; details: read-out: Drug metabolism
[6] = Drug metabolism in dog liver microsomes at 2 uM after 0.5 hr by LC/MS/MS analysis; format: ADME, Canis lupus familiaris; details: read-out: Drug metabolism
Rattus norvegicus = species: Rattus norvegicus; test: Inhibition of GABA gated chloride channel in rat cortex at 10 uM by radioligand binding assay
Outline: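 Radioligand binding to GABA-gated chloride channels from rat, run by an outside contract lab.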

Cannabinoid receptor 1 [7] = target: T1, Cannabinoid receptor 1; test: Agonist activity at human CB1 receptor expressed in Sf9 cells by [35S]-GTPgammaS binding assay relative to control; format: functional

T2 sequence (P34972 whole entry): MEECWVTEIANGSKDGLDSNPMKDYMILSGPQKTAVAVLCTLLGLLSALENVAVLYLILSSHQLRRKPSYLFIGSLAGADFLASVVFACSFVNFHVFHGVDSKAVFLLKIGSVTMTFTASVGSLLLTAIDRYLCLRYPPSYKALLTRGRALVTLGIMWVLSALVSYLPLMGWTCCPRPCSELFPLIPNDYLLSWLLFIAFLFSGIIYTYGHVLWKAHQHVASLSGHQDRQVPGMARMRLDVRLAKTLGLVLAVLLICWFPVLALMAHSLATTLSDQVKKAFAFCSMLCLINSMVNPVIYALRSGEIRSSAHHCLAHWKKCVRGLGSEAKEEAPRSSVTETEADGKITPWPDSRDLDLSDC
T1 sequence (P21554 whole entry): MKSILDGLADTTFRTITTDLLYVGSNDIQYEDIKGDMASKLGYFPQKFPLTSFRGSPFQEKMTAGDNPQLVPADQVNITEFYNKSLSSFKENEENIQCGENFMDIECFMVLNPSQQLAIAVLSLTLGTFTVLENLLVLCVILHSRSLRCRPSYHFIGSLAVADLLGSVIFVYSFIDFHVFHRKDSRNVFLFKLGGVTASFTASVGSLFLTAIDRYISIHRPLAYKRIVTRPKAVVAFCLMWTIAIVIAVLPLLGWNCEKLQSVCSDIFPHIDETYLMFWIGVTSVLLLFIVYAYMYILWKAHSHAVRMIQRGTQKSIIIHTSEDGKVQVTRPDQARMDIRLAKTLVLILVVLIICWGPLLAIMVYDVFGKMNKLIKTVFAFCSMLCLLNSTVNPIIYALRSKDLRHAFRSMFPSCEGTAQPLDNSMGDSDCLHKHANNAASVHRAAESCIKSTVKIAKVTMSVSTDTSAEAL

Row | Compound | EC50 (Cannabinoid receptor 1 [1]) [µM] | EC50 (Cannabinoid receptor 2 [2]) [µM] | Efficacy (Cannabinoid receptor 2 [3]) [%] | metabolised at 0.5 h, 2 µM [4] [%] | metabolised at 0.5 h, 2 µM [5] [%] | metabolised at 0.5 h, 2 µM [6] [%] | inhibition (Rattus norvegicus) [%] | Efficacy (Cannabinoid receptor 1 [7]) [%]
1 | Cc1nc(N2CCN(C)CC2)c2nc(-c3ccccc3Cl)n([C@@H](C)CO)c2n1 | > 100 | 0.0125 | 96.5 | 11 | 79 | 60 | – | –
2 | CCN1CCN(c2nc(C)nc3c2nc(-c2ccccc2Cl)n3C(COC)COC)CC1 | > 100 | 0.005 | 69.3 | 35 | 58 | 66 | < 10 | –
3 | Cc1nc(N2CCN(C)CC2)c2nc(-c3ccccc3Cl)n(C(C)(C)CO)c2n1 | 5 | 0.0125 | 72.6 | 43 | 93 | 90 | 20 | 43.2
4 | CCN1CCN(c2nc(C)nc3c2nc(-c2ccccc2Cl)n3CCCOC)CC1 | 1.38 | 0.0043 | 96.5 | 36 | 71 | 99 | – | 25.7
5 | COC(=O)NCCn1c(-c2ccccc2Cl)nc2c(N3CCN(C)CC3)nc(C)nc21 | – | – | – | 14 | 25 | 62 | – | –

Source: ChEMBL document CHEMBL3352465, “The SAR development of substituted purine derivatives as selective CB2 agonists for the treatment of chronic pain” (Bioorg Med Chem Lett, 2014)
